Molecules are shown by their SMILES.

Experiment [1] concerns the target T1, C-C chemokine receptor type 3 (Homo sapiens) (UniProt P51677).
T1 sequence (whole entry): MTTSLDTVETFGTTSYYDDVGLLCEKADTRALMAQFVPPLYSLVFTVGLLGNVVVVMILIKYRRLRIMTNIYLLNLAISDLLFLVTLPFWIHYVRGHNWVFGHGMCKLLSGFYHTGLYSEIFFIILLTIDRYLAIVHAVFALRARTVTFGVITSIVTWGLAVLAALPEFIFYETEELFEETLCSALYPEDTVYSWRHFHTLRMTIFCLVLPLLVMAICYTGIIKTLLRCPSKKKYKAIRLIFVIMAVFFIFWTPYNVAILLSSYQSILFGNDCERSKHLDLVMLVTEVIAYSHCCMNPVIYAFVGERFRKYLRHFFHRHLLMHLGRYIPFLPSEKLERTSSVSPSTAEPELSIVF
Put plainly: Binding affinity for human CCR3 at 10 uM.

The target in experiment [2] is T2, C-C chemokine receptor type 2 (Homo sapiens, UniProt P41597). In words: Displacement of radiolabeled MCP1 from human CCR2 in PBMCs. In outline:
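Competitive binding: test compound displaces radiolabeled MCP-1 from CCR2 on peripheral blood mononuclear cells. IC50 is given as mean ± SD when n = 2 and mean ± SEM when n > 2, with n the number of determinations.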

Experiment [3] concerns the target T2, C-C chemokine receptor type 2. In words: Binding affinity to wild type CCR2.
The nature of experiment [4]: Ratio of IC50 for wild type CCR2 to IC50 for CCR2 E291A mutant.
Experiment [5] concerns the target C-C chemokine receptor type 2 (Homo sapiens, UniProt P41597, E291A). Put plainly: Binding affinity to CCR2 E291A mutant.
Experiment [6] is described as follows: Ratio of IC50 for wild type CCR2 to IC50 for CCR2 T292A mutant.
Experiment [7] deals with T2, C-C chemokine receptor type 2. Put plainly: Antagonist activity at human CCR2 in PBMCs assessed as inhibition of MCP1-induced calcium flux. Format: functional. Background: Calcium assays in cells follow changes in intracellular calcium, usually with a dye or a luminescent sensor.
Experiment [8] deals with C-C chemokine receptor type 2 (Homo sapiens, UniProt P41597, T292A). In words: Binding affinity to CCR2 T292A mutant.
C-C chemokine receptor type 2 (Homo sapiens, UniProt P41597, T292A), sequence (P41597 whole entry T292A): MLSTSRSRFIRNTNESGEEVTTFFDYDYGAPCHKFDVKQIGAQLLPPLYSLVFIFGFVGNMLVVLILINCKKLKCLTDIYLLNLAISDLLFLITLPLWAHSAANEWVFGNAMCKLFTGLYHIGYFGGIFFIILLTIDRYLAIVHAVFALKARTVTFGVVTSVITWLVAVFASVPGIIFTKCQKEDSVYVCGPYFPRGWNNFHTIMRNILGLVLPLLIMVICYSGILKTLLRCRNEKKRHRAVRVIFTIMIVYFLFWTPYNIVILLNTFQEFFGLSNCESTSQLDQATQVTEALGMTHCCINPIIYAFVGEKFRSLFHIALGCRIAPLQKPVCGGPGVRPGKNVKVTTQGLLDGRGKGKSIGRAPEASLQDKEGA
The species named for the next experiment is Homo sapiens. Put plainly: Selectivity for human CCR2 over human CCR3.

T2 sequence (P41597 whole entry): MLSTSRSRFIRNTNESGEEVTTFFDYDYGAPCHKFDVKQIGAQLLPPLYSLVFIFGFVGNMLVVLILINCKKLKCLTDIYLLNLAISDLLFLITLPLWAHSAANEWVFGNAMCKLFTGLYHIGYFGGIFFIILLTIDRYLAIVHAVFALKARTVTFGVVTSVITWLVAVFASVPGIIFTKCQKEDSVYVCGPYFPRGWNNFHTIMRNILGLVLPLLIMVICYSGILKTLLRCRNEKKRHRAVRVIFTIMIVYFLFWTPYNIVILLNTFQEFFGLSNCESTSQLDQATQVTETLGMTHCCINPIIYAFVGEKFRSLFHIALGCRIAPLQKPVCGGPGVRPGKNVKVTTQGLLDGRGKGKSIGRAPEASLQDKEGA
C-C chemokine receptor type 2 (Homo sapiens, UniProt P41597, E291A), sequence (P41597 whole entry E291A): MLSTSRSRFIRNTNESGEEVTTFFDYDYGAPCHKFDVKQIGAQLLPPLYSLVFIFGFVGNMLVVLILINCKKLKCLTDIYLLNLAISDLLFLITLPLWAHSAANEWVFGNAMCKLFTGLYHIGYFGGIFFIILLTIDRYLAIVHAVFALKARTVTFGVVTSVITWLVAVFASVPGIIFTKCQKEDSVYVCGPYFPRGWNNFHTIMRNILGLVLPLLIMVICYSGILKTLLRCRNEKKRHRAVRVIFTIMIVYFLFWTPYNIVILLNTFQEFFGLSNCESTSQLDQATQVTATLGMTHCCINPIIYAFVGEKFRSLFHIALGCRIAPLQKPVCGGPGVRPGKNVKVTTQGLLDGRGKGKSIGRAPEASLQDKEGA

Take `Cc1ccc(CN[C@H]2CCCC[C@@H]2NC(=O)CNC(=O)c2cccc(C(F)(F)F)c2)c(C)c1`: the inhibition in experiment [1] came out at 54%. In experiment [2], the IC50 came to 540 nM.
With `CSc1ccc(C(=O)N[C@@H]2CCCC[C@@H]2NC(=O)CNC(=O)c2cc(C(F)(F)F)ccc2NC(=O)NC(C)C)cc1`, the IC50 in experiment [3] turned out to be 7.5 nM; in experiment [5], 3.7 nM; in experiment [2] it was 5.1 nM; in [7] it was 18 nM; in experiment [8] it was 304 nM. The inhibition in [1] worked out at 37%. In addition, the values for the Ratio IC50 in [4] and in [6] were 0.5 and 40.5, respectively.
In turn, `O=C(CNC(=O)c1cccc(C(F)(F)F)c1)N[C@H]1CCCC[C@H]1NC(=O)c1ccc(I)cc1` had an inhibition in [1] of 27%. The IC50 turned out to be 37 nM in experiment [2] and 30 nM in experiment [7].
Turning to `Cc1ccc(CN2CC[C@@H](NC(=O)CNC(=O)c3cccc(C(F)(F)F)c3)C2)c(C)c1`, the Ratio IC50 in experiment [6] is 30.
Consider `NS(=O)(=O)c1ccc(C(=O)N[C@@H]2CCCC[C@@H]2NC(=O)CNC(=O)c2cccc(C(F)(F)F)c2)cc1` (racemic), for which the inhibition in [1] was determined as 39%. The IC50 in experiment [2] is 21 nM; in experiment [7] it was 42 nM.
With `O=C(CNC(=O)c1cccc(C(F)(F)F)c1)N[C@H]1CCCC[C@H]1NCc1ccc(OC(F)(F)F)cc1` (racemic), in the experiment filed under Homo sapiens, the Selectivity ratio was 20. In [1], this compound returned an inhibition of 50%. The IC50 in experiment [2] was determined as 530 nM.
Compound `Nc1ccc(C(F)(F)F)cc1C(=O)NCC(=O)N[C@H]1CCCC[C@H]1NC(=O)c1ccc(S(N)(=O)=O)cc1` (racemic) returned an inhibition in experiment [1] of 6%. Besides, the values for the IC50 in experiment [2] and in experiment [7] were 23 nM and 4.8 nM, respectively.
With `CC(C)c1ccc(CN[C@@H]2CCCC[C@@H]2NC(=O)CNC(=O)c2cccc(C(F)(F)F)c2)cc1` (racemic), in the experiment listed under Homo sapiens, the Selectivity ratio is 20. This compound returned an inhibition in experiment [1] of 55%. The same compound registered an IC50 in experiment [2] of 360 nM.
On the same counts, the results for `O=C(CNC(=O)c1cccc(C(F)(F)F)c1)N[C@H]1CCCC[C@H]1NCc1ccc(C(F)(F)F)cc1` (racemic) are 20, 47% and 400 nM.
Turning to `NS(=O)(=O)c1ccc(C(=O)N[C@@H]2CCCC[C@@H]2NC(=O)CNC(=O)c2cc(C(F)(F)F)ccc2NC(=O)C2CCCCC2)cc1` (racemic), the inhibition in experiment [1] stood at 10%. Further, the figures for the concentration for half-maximal inhibition (IC50) in [2] and in [7] were 9 nM and 3.7 nM, respectively.
Turning to `Cc1ccc(C(=O)N[C@@H]2CCCC[C@@H]2NC(=O)CNC(=O)c2cccc(C(F)(F)F)c2)c(C)c1` (racemic), the IC50 in experiment [3] was found to be 4130 nM; in experiment [5], 7850 nM; in experiment [2], 4130 nM. Further, in experiment [4], the Ratio IC50 amounted to 1.9.
Regarding `CSc1ccc(C(=O)N[C@@H]2CCCC[C@@H]2NC(=O)CNC(=O)c2cccc(C(F)(F)F)c2)cc1` (racemic), the inhibition in experiment [1] was found to be 31%. Besides, the IC50 in experiment [2] was determined as 64 nM; in experiment [7] it was 215 nM.
In experiment [2], `O=C(CNC(=O)c1cccc(C(F)(F)F)c1)N[C@H]1CCCC[C@@H]1NCc1ccc(Cl)cc1Cl` (racemic) registered an IC50 of 7860 nM.
Still for that read-out and setting: with `Cc1ccc(CN(C)[C@H]2CCCC[C@@H]2NC(=O)CNC(=O)c2cccc(C(F)(F)F)c2)c(C)c1` (racemic) the figure was 3010 nM.
As to `O=C(CNC(=O)c1cccc(C(F)(F)F)c1)N[C@H]1CCCC[C@H]1NCc1ccc(Cl)cc1` (racemic), the Selectivity ratio in the experiment listed under Homo sapiens stood at 20. For the same compound, the IC50 in experiment [3] is 268 nM; in experiment [5], 2120 nM; in experiment [2] it was 790 nM. Also, the inhibition in [1] was 24%. Also, the Ratio IC50 in [4] came to 7.9.
In experiment [1], `Cc1ccc(CN[C@@H]2CCCC[C@@H]2NC(=O)CNC(=O)c2cccc(C(F)(F)F)c2)c(C)c1` (racemic) had an inhibition of 54%. Further, in [2], the IC50 amounted to 2170 nM.
Turning to `O=C(CNC(=O)c1cccc(C(F)(F)F)c1)N[C@H]1CCCC[C@@H]1NC(=O)c1ccc(Cl)cc1` (racemic), the half-maximal inhibitory concentration (IC50) in [2] worked out at 12000 nM.
For `O=C(CNC(=O)c1cccc(C(F)(F)F)c1)N[C@H]1CCCC[C@@H]1NCc1ccc(Cl)cc1` (racemic), in experiment [1], the inhibition worked out at 50%. In [2], the IC50 was 970 nM.
As for `Cc1cc(C)c(CN[C@H]2CCCC[C@@H]2NC(=O)CNC(=O)c2cccc(C(F)(F)F)c2)c(C)c1` (racemic), the IC50 in [2] was determined as 1190 nM.
In turn, `Cc1ccc(C(=O)N[C@@H]2CCCC[C@@H]2NC(=O)CNC(=O)c2cccc(C(F)(F)F)c2)cc1` (racemic) had an inhibition in [1] of 57%. For the same compound, the IC50 in experiment [2] came out at 550 nM.
As for `CS(=O)(=O)c1ccc(C(=O)N[C@@H]2CCCC[C@@H]2NC(=O)CNC(=O)c2cccc(C(F)(F)F)c2)cc1` (racemic), in [1], the inhibition stood at 3%. In [2], the IC50 came to 87 nM.

A word on the inhibition: it is the relative decrease from the control value, in per cent. In general, IC50 refers to the point on the concentration scale where inhibition reaches its midpoint.

These data come from ChEMBL document CHEMBL1141565, “Discovery of disubstituted cyclohexanes as a new class of CC chemokine receptor 2 antagonists” (J Med Chem, 2008).
